Measured values from paper PMC4674360 (Molecular cancer therapeutics, 2015).
Entries after “also recorded” stand apart in the source; their conditions may differ. Where two headings read alike, the source gives them in different places. Values belong to the compound of their own block, whether it stands above or below them.

Tests used:
[1] = biological target: T1, murine Breast Cancer Resistance Protein (BCRP1) (Mus musculus, UniProt Q7TMS5); experiment: In vitro intracellular accumulation in BCRP1-overexpressing MDCKII cells; type: in vitro ADME; details: rucaparib 2 −M, prazosin 0.39 nM, 60 minutes at 37°C, mean ± SD, n = 5-6
T1 sequence (Q7TMS5 1-657): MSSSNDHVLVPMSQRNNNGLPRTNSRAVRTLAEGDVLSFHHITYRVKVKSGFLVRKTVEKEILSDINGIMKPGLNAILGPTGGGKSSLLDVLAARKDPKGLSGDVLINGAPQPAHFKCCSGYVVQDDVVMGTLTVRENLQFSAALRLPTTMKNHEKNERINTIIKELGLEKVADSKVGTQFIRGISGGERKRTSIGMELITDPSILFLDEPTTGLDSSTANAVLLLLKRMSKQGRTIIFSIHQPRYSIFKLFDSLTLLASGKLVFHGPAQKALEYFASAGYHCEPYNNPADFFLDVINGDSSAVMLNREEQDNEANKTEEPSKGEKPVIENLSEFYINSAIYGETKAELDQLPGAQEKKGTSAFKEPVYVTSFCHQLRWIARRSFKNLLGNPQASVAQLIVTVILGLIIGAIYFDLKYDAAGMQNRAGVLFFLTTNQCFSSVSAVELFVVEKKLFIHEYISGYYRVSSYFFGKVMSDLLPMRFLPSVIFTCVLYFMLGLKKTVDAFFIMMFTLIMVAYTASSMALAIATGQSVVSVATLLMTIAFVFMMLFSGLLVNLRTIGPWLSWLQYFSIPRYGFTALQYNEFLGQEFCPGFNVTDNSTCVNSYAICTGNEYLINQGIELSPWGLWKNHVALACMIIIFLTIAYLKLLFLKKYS
Outline: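 MDCKII cells (vector control or murine Bcrp1-transfected) were seeded at 2 x 10^5/well and grown to 80% confluence. After washing in serum-free buffer, cells were preincubated 30 min ± 0.2 µM Ko143. They were then exposed to 2 µM test compound or 0.39 nM prazosin (substrate control) for 60 min at 37°C. Uptake was stopped with cold PBS and cells lysed in 1% Triton X-100. Intracellular drug was measured by LC-MS/MS and normalised to BCA protein; mean ± SD, n = 5-6.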

PDGF-driven glioma = details: higher drug delivery into brain in knockout mice; cited from earlier work
GBM22 = details: cited from earlier work
[2] = 26 (veliparib); ref 48 (E7016); cited from earlier work
GL261 tumors = details: cited from earlier work
[3] = test system: GBM12 orthotopic xenografts; experiment: GBM12 orthotopic xenograft survival; type: in vivo, mice; details: TMZ 50 mg/kg, rucaparib 1 mg/kg days 1-5 every 28 days × 3 cycles, placebo 16 days, p = 0.88
GBM12 flank xenografts = experiment: GBM12 flank xenograft tumor regrowth delay; type: in vivo, mice; details: TMZ 50 mg/kg days 1-5, rucaparib 1 mg/kg days 1-5, three 28 day cycles, placebo 32 days
[4] = MALDI mass spectrometric imaging of drug distribution; type: in vivo, mice; details: thirty minutes after single 10 mg/kg IP dose
Outline: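 Tumour-bearing mice got one 10 mg/kg IP dose and were euthanised 30 min later. Brain, liver and tumour were snap-frozen; 12 µm cryosections went onto ITO slides, with sister sections for H&E. DHB matrix was sprayed on (160 mg/mL in methanol/0.2% TFA 70:30). Imaging used a 12 T FT-ICR MS, positive ion mode, m/z 100-2500, 250 shots per spot, 80 µm pixels (brain, liver) and 100 µm (flank tumour).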

[5] = type: in vivo, mice; details: for half-life: mouse, 1 mg/kg
Outline: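 Mice with orthotopic GBM12 xenografts got a single 1 mg/kg intraperitoneal dose. Plasma, liver and brain (tumour-injected and contralateral hemispheres) were collected and flash-frozen at 0, 60, 120, 360 and 1440 min after dosing. Drug levels were measured by LC-MS; values are the mean of 2 or 3 mice per time point.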

[6] = test system: GBM14, GBM43, GBM59 intracranial xenografts; experiment: Other orthotopic primary GBM xenograft lines, survival; type: in vivo, mice; details: three other primary GBM xenograft lines
Outline: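 Patient-derived GBM lines were kept by serial passage in mice and implanted intracranially. Mice with established tumours were randomised, 10 per group, to four arms: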

[7] = Steady-state brain distribution in wild-type and Mdr1a/b-/-Bcrp1-/- mice; type: in vivo, FVB mice
Outline: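 FVB wild-type and Mdr1a/b-/-Bcrp1-/- mice received the test compound for 48 h by intraperitoneal osmotic minipump at 5 µg/hr (pump stock 5 mg/mL in DMSO). Plasma and whole brain were flash-frozen. Brain was homogenised in 5% BSA, samples spiked with dasatinib internal standard and extracted in ethyl acetate, then assayed by positive-mode LC-MS/MS. Brain-to-plasma ratio reported as mean ± SD, n=4.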

PARP = PARP enzymatic activity in tissue homogenates after a single dose; type: in vivo, mice
[8] = Tolerability of chronic rucaparib with TMZ; type: in vivo, mice; details: IP, with 50 mg/kg PO TMZ
[9] = 60 minutes, single 1 mg/kg dose

intracellular accumulation in BCRP1-overexpressing cells [1]: 16.8±1.4 % of control
SMILES: COc1cc2nc(N3CCN(C(=O)c4ccco4)CC3)nc(N)c2cc1OC [prazosin]

SMILES: Cc1nc(Nc2ncc(C(=O)Nc3c(C)cccc3Cl)s2)cc(N2CCN(CCO)CC2)n1 [dasatinib]
survival of tumor-bearing Mdr1a/b-/-Bcrp1-/- knockout mice compared to wild-type mice (PDGF-driven glioma): significant improvement in survival

SMILES: C=CCn1c(=O)c2cnc(Nc3ccc(N4CCN(C)CC4)cc3)nc2n1-c1cccc(C(C)(C)O)n1 [MK-1775]
sensitizing effect combined with temozolomide, flank models (GBM22; flank models): significant sensitizing effects
sensitizing effect combined with temozolomide, GBM22 (GBM22; orthotopic GBM22 (contrasted with flank)): no sensitizing effect

SMILES: C[C@]1(c2nc3c(C(N)=O)cccc3[nH]2)CCCN1 [veliparib]
blood brain barrier penetration [2]: significantly penetrate the blood brain barrier

SMILES: Cc1ccc2c(=O)c3cccc(CC(=O)O)c3oc2c1C [DMXAA, 5,6-dimethylxanthenone-4-acetic acid]
effect on survival with intracranial GL261 tumors (GL261 tumors; intracranial): no survival extension
effect on subcutaneous GL261 tumors (GL261 tumors; subcutaneous): significantly delayed tumor growth

SMILES: O=c1[nH]nc2c3c(cccc13)Oc1ccc(CN3CCC(O)CC3)cc1-2 [E7016]
blood brain barrier penetration [2]: significantly penetrate the blood brain barrier

SMILES: Cn1nnc2c(C(N)=O)ncn2c1=O [TMZ, temozolomide]
median survival [3]: 68 days
Median time for tumor to exceed a 1000 mm^3 size endpoint (GBM12 flank xenografts): 86 days

SMILES: CNCc1ccc(-c2[nH]c3cc(F)cc4c3c2CCNC4=O)cc1 [rucaparib]
rucaparib distribution in flank tumors by MALDI-MSI ([4]; GBM12 flank, n=2): homogeneous and high-level accumulation
rucaparib distribution in orthotopic tumors by MALDI-MSI ([4]; GBM12 orthotopic, n=3): no appreciable rucaparib signal
rucaparib distribution in normal brain by MALDI-MSI ([4]; adjacent normal brain, 10 mg/kg): no appreciable rucaparib signal; also recorded: below the limit of detection
concentration in contralateral brain hemisphere [5, 9]: 0.08 −M
concentration in liver [5, 9]: 11.05 −M
concentration in tumor-injected hemisphere [5, 9]: 0.35 −M
concentration in tumor-injected hemisphere ([5]; 6 hours, single 1 mg/kg dose): 0.23 −M
levels in normal brain ([5]; by 360 minutes after injection, single 1 mg/kg dose): undetectable
half-life ([5]; plasma, ip): 1.5 h
half-life ([5]; tumor-injected brain hemisphere, intraperitoneal): 13 h
maximum plasma concentration relative to Cmax in humans (times lower) ([5]; single 1 mg/kg dose in mice versus human Cmax of ref 12): about four-five
potentiation of TMZ by rucaparib [6]: did not potentiate TMZ
Kp at 48 h ([7]; FVB, mouse, brain, ip, 5 µg/hr, brain to plasma ratio at steady state, Mdr1a/1b-/-;Bcrp1-/- (TKO) mice, 48-hour intraperitoneal infusion at 5 −g/hr, mean ± SD, n=4): 1.61 ± 0.25
increase in the brain-to-plasma ratio in knockout versus wild-type mice ([7]; Mdr1a/b-/-Bcrp1-/- knockout mice): ~20 fold
PARP activity in normal brain (contralateral hemisphere) (PARP; by 360 minutes after injection): recovered to baseline
PARP activity in liver (PARP; reduced for several hours after single 1 mg/kg dose): 5 % of baseline
PARP activity in tumor-injected hemisphere (PARP; remained suppressed at this level for 24 hours, single 1 mg/kg dose): 50 % of baseline
highest dose tolerated for chronic administration [8]: 1 mg/kg
intracellular accumulation in BCRP1-overexpressing cells [1]: 14.5±5.2 % of control
